# Columns and labels:
# Assay type in all cases: functional
# [1] = system: KM12; experiment: Anticancer activity against human KM12 cells
# Outline: (§1)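 NCI 60-cell human tumour panel (leukemia, lung, colon, CNS, melanoma, ovarian, renal, prostate, breast). A first-stage single-dose screen at 10 µM was run. Compounds giving over 60% growth inhibition in at least eight lines went on to a five-dose response. Effect was plotted against log10 molar concentration per line. GI50 is the concentration giving 50% reduction in net protein increase versus control cells. LC50 is the concentration lethal to 50% of cells.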
# [2] = system: PC-3; experiment: Anticancer activity against human PC3 cells; outline: as §1
# [3] = system: U-251; experiment: Anticancer activity against human U251 cells
# Outline: (§2)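 NCI 60-cell-line panel. A single-dose (10 µM) prescreen was run first. Compounds giving over 60% growth inhibition in at least eight lines then went to five-dose response studies. Dose-response curves of effect versus log10 concentration. GI50 is the molar concentration giving a 50% reduction in net protein increase versus control cells. LC50 is the concentration lethal to 50% of cells.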
# [4] = system: COLO 205; experiment: Anticancer activity against human COLO205 cells; outline: as §1
# [5] = system: HCT-15; experiment: Anticancer activity against human HCT15 cells; outline: as §1
# [6] = system: MDA-MB-435; experiment: Anticancer activity against human MDA-MB-435 cells; outline: as §1
# [7] = system: SN12C; experiment: Anticancer activity against human SN12C cells; outline: as §1
# [8] = system: CCRF-CEM; experiment: Anticancer activity against human CCRF-CEM cells; outline: as §1
# [9] = system: OVCAR-8; experiment: Anticancer activity against human OVCAR8 cells; outline: as §1
# [10] = system: NCI-H23; experiment: Anticancer activity against human NCI-H23 cells; outline: as §1
# [11] = system: HT-29; experiment: Anticancer activity against human HT-29 cells; outline: as §1
# [12] = system: A498; experiment: Anticancer activity against human A498 cells; outline: as §1
# [13] = system: UO-31; experiment: Anticancer activity against human UO31 cells; outline: as §2
# [14] = system: TK-10; experiment: Anticancer activity against human TK10 cells; outline: as §2
# [15] = system: CAKI-1; experiment: Anticancer activity against human Caki1 cells; outline: as §1
# [16] = system: K562; experiment: Anticancer activity against human K562 cells; outline: as §1
# [17] = system: SW-620; experiment: Anticancer activity against human SW620 cells; outline: as §2
# [18] = system: OVCAR-5; experiment: Anticancer activity against human OVCAR5 cells; outline: as §1
# [19] = system: HOP-62; experiment: Anticancer activity against human HOP62 cells; outline: as §1
# [20] = Anticancer activity against human NCI/ADR cells; settings: NCI/ADR-RES; outline: as §1
# [21] = system: NCI-H522; experiment: Anticancer activity against human NCI-H522 cells; outline: as §1
# [22] = system: HCT-116; experiment: Anticancer activity against human HCT116 cells; outline: as §1
# [23] = system: DU-145; experiment: Anticancer activity against human DU145 cells; outline: as §1
# [24] = system: HCC 2998; experiment: Anticancer activity against human HCC2998 cells; outline: as §1
# [25] = system: SNB-75; experiment: Anticancer activity against human SNB75 cells; outline: as §2
# [26] = system: SF-268; experiment: Anticancer activity against human SF268 cells; outline: as §1
# [27] = system: SK-OV-3; experiment: Anticancer activity against human SKOV3 cells; outline: as §1
# [28] = system: OVCAR-3; experiment: Anticancer activity against human OVCAR3 cells; outline: as §1
# [29] = system: SK-MEL-5; experiment: Anticancer activity against human SK-MEL-5 cells; outline: as §1
# [30] = system: MCF7; experiment: Anticancer activity against human MCF7 cells; outline: as §1
# [31] = system: BT-549; experiment: Anticancer activity against human BT549 cells; outline: as §1
# [32] = system: SF-539; experiment: Anticancer activity against human SF539 cells; outline: as §1
# [33] = Anticancer activity against human […] cells; outline: as §1
# [34] = Anticancer activity against human Hs 578T cells; outline: as §1
# [35] = system: SF-295; experiment: Anticancer activity against human SF295 cells; outline: as §1
# [36] = system: OVCAR-4; experiment: Anticancer activity against human OVCAR4 cells; outline: as §1
# [37] = system: UACC-62; experiment: Anticancer activity against human UACC62 cells; outline: as §2
# [38] = system: 786-0; experiment: Anticancer activity against human 786-0 cells; outline: as §1
# [39] = system: UACC-257; experiment: Anticancer activity against human UACC257 cells; outline: as §2
# [40] = system: SNB-19; experiment: Anticancer activity against human SNB19 cells; outline: as §1
# [41] = system: LOX IMVI; experiment: Anticancer activity against human LOXIMVI cells; outline: as §1
# [42] = system: ACHN; experiment: Anticancer activity against human ACHN cells; outline: as §1
# [43] = system: IGROV-1; experiment: Anticancer activity against human IGROV1 cells; outline: as §1
# [44] = system: MOLT-4; experiment: Anticancer activity against human MOLT4 cells; outline: as §1
# [45] = system: SK-MEL-2; experiment: Anticancer activity against human SK-MEL-2 cells; outline: as §1
# [46] = system: SK-MEL-28; experiment: Anticancer activity against human SK-MEL-28 cells; outline: as §1
# [47] = system: Malme-3M; experiment: Anticancer activity against human MALME-3M cells; outline: as §1
# [48] = system: RXF 393; experiment: Anticancer activity against human RXF393 cells; outline: as §1
# [49] = system: NCI-H226; experiment: Anticancer activity against human NCI-H226 cells; outline: as §1
# [50] = system: MDA-MB-231; experiment: Anticancer activity against human MDA-MB-231 cells; outline: as §1
# [51] = system: A549; experiment: Anticancer activity against human A549 cells; outline: as §1
# [52] = system: NCI-H460; experiment: Anticancer activity against human NCI-H460 cells; outline: as §1
# [53] = system: MDA-MB-468; experiment: Anticancer activity against human MDA-MB-468 cells; outline: as §1
# [54] = system: NCI-H322M; experiment: Anticancer activity against human NCI-H322M cells; outline: as §1
# [55] = system: HOP-92; experiment: Anticancer activity against human HOP92 cells
# Outline: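 NCI 60-cell human tumour panel screen that includes non-small cell lung lines. The first stage used a single 10 µM dose. Compounds reaching more than 60% growth inhibition in at least eight lines went on to five-dose response testing. GI50 and LC50 came from curves of effect against log10 molar concentration. GI50 is the concentration giving a 50% reduction in net protein increase versus control cells.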
# [56] = system: T47D; experiment: Anticancer activity against human T47D cells; outline: as §2
# [57] = system: M14; experiment: Anticancer activity against human M14 cells; outline: as §1
# [58] = system: HL-60(TB); experiment: Anticancer activity against human HL-60(TB) cells; outline: as §1
# [59] = system: EKVX; experiment: Anticancer activity against human EKVX cells; outline: as §1
# [60] = read-out: LC50 (the source's name)
compound,measurement,setting,value
N=C1NC(=O)/C(=C/c2cn(Cc3ccc(F)cc3)c3ccc(Cl)cc23)S1,GI50,[1],7.49 µM
same,CC50,[1]; [60],> 100 µM
same,GI50,[2],23.6 µM
same,CC50,[2]; [60],> 100 µM
same,GI50,[3],2940 nM
same,CC50,[3]; [60],> 100 µM
same,GI50,[4],> 100 µM
same,CC50,[4]; [60],> 100 µM
same,GI50,[5],> 100 µM
same,CC50,[5]; [60],> 100 µM
same,GI50,[6],32.4 µM
same,CC50,[6]; [60],> 100 µM
same,GI50,[7],> 100 µM
same,CC50,[7]; [60],> 100 µM
same,GI50,[8],> 100 µM
same,CC50,[8]; [60],> 100 µM
same,GI50,[9],19 nM
same,CC50,[9]; [60],> 100 µM
same,GI50,[10],60.1 µM
same,CC50,[10]; [60],> 100 µM
same,GI50,[11],20.8 µM
same,CC50,[11]; [60],> 100 µM
same,GI50,[12],31.5 µM
same,CC50,[12]; [60],> 100 µM
same,GI50,[13],> 100 µM
same,CC50,[13]; [60],> 100 µM
same,GI50,[14],5.64 µM
same,CC50,[14]; [60],> 100 µM
same,GI50,[15],> 100 µM
same,CC50,[15]; [60],> 100 µM
same,GI50,[16],77.6 µM
same,CC50,[16]; [60],> 100 µM
same,GI50,[17],38.3 µM
same,CC50,[17]; [60],> 100 µM
same,GI50,[18],> 100 µM
same,CC50,[18]; [60],> 100 µM
same,GI50,[19],> 100 µM
same,CC50,[19]; [60],> 100 µM
same,GI50,[20],> 100 µM
same,CC50,[20]; [60],> 100 µM
same,GI50,[21],11 µM
same,CC50,[21]; [60],> 100 µM
same,GI50,[22],5.41 µM
same,CC50,[22]; [60],> 100 µM
same,GI50,[23],5.24 µM
same,CC50,[23]; [60],> 100 µM
same,GI50,[24],> 100 µM
same,CC50,[24]; [60],> 100 µM
same,GI50,[25],2470 nM
same,CC50,[25]; [60],> 100 µM
same,GI50,[26],32 µM
same,CC50,[26]; [60],> 100 µM
same,GI50,[27],> 100 µM
same,CC50,[27]; [60],> 100 µM
same,GI50,[28],> 100 µM
same,CC50,[28]; [60],30.1 µM
same,GI50,[29],> 100 µM
same,CC50,[29]; [60],> 100 µM
same,GI50,[30],> 100 µM
same,CC50,[30]; [60],> 100 µM
same,GI50,[31],98.8 µM
same,CC50,[31]; [60],> 100 µM
same,GI50,[32],4.4 µM
same,CC50,[32]; [60],> 100 µM
same,GI50,[33],> 100 µM
same,CC50,[33]; [60],> 100 µM
same,GI50,[34],3.67 µM
same,CC50,[34]; [60],> 100 µM
same,GI50,[35],> 100 µM
same,CC50,[35]; [60],> 100 µM
same,GI50,[36],2490 nM
same,CC50,[36]; [60],> 100 µM
same,GI50,[37],> 100 µM
same,CC50,[37]; [60],> 100 µM
same,GI50,[38],37.4 µM
same,CC50,[38]; [60],> 100 µM
same,GI50,[39],13 nM
same,CC50,[39]; [60],300 nM
same,GI50,[40],> 100 µM
same,CC50,[40]; [60],> 100 µM
same,GI50,[41],2320 nM
same,CC50,[41]; [60],> 100 µM
same,GI50,[42],> 100 µM
same,CC50,[42]; [60],> 100 µM
same,GI50,[43],3.02 µM
same,CC50,[43]; [60],> 100 µM
same,GI50,[44],> 100 µM
same,CC50,[44]; [60],> 100 µM
same,GI50,[45],> 100 µM
same,CC50,[45]; [60],> 100 µM
same,GI50,[46],> 100 µM
same,CC50,[46]; [60],> 100 µM
same,GI50,[47],23.5 µM
same,CC50,[47]; [60],> 100 µM
same,GI50,[48],1620 nM
same,CC50,[48]; [60],> 100 µM
same,GI50,[49],80.7 µM
same,CC50,[49]; [60],> 100 µM
same,GI50,[50],6.45 µM
same,CC50,[50]; [60],> 100 µM
same,GI50,[51],770 nM
same,CC50,[51]; [60],> 100 µM
same,GI50,[52],> 100 µM
same,CC50,[52]; [60],> 100 µM
same,GI50,[53],> 100 µM
same,CC50,[53]; [60],> 100 µM
same,GI50,[54],71 µM
same,CC50,[54]; [60],> 100 µM
same,GI50,[55],> 100 µM
same,GI50,[56],> 100 µM
same,CC50,[56]; [60],> 100 µM
same,GI50,[57],57.2 µM
same,CC50,[57]; [60],> 100 µM
same,GI50,[58],> 100 µM
same,CC50,[58]; [60],> 100 µM
same,GI50,[59],> 100 µM
same,CC50,[59]; [60],> 100 µM

# From ChEMBL document CHEMBL1681666, “Synthesis and in vitro screening of novel N-benzyl aplysinopsin analogs as potential anticancer agents” (2011)
